From paper PMC6585461 (Biomaterials, 2019)

Assays:
[1] = tested on: SKOV-3 cells; experiment: Intracellular uptake of RB-BSA by confocal microscopy; assay type: cell-based; conditions: BSA ~60 μg/mL, 2 h, 37 °C
Procedure, shortened: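 SKOV-3 cells in McCoy's 5A with 10% FBS were seeded at 5 × 10⁴ per well and allowed to adhere for 24 h. Lysosomes were labelled with LysoTracker Green DND-26 for 30 min at 37 °C. Rhodamine B-labelled BSA, free or nanocarrier-loaded (final BSA ~60 μg/mL), was added for 2 h. Cells were washed three times with PBS, fixed in 4% paraformaldehyde for 15 min at room temperature, DAPI-stained and imaged by laser scanning confocal microscopy.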

[2] = tested on: blood glucose; experiment: Hypoglycemic effect of insulin formulations; assay type: in vivo, BALB/c mice; conditions: fasted mice, s.c., 2 IU/kg
Procedure, shortened: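 Healthy BALB/c mice, 6-7 weeks old, were fasted overnight with water only and kept fasted throughout, n=6 per group. They received a subcutaneous injection at an insulin dose of 2 IU/kg, either free insulin or insulin loaded in nanocarriers at a 1/10 insulin:polymer mass ratio. Blood glucose was followed with a glucose meter over 0-6 h. Area above the curve was calculated by the trapezoidal method.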

RB-BSA: Rhodamine B (RB)-labeled BSA, model protein
cellular uptake of RB-BSA (free or loaded in the nanocarrier) [1]: minimal

insulin: insulin (MW: 5807 Da)
glycemic decrease ([2]; 30 min after injection, n=6): 32%
blood glucose recovery, % of basal level ([2]; after 2 h): 80%
time of maximal blood glucose drop (nadir) ([2]; n=6): 1 h
